Only some compounds are listed: those with a hit (about 2.5% of all), similar ones and a draw of the others.
Exocytosis inh: lytic granule exocytosis inhibition | TALL-104 LAMP-1 surface exposure, flow cytometry; cells stimulated with thapsigargin and PMA | inhibition, % at 10 µM | hit rate 0.66% among 360,000;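 active = inhibition above about 55%, limit read from the data; inconclusive = no clear call, values can overlap the other calls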
Bfl-1 A1 inh: inhibitors of the anti-apoptotic protein A1, read as caspase activation; MEF A1-2A-BIM cells, Caspase-Glo 3/7 luminescence, 3 h; percent of clofoctol response, vehicle zero; caspase activation, % (concentration not given with the values); hit rate 0.066% among 330,000; AID 2462;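 active = over half of replicate activation scores above 10%, or exactly half above 10 with the replicate mean above 10; inconclusive = replicate mean below 10 yet half the replicates above 10; inactive = over half of replicates below 10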
MC4R antagonist: human MC4R antagonism in cAMP assay. P32245. MC4R-expressing cells, MTII-stimulated cAMP, LANCE TR-FRET. inhibition, % at 6.5 µM. hit rate 0.48% among 360,000;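 active = inhibition above its plate's cutoff, the mean of tested wells on that plate plus 3 SD, cut at about 29% in these data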
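Material – human MC4R-expressing U2OS cells · Repeats – no replicates · Detection – TR-FRET with Eu-cAMP and labeled anti-cAMP, 671 nm · Times – compound 30 min, challenge 1 h, detection 1 h · Compound – single nominal compound dose of 6.5 µM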
MC4R barr agon: agonists of human melanocortin 4 receptor (MC4R) beta-arrestin | P32245 | U2OS MC4R beta-arrestin complementation, luminescence; percent of melanotan II response, DMSO zero | activation, % at 8.9 µM | hit rate 0.98% among 360,000;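 active = activation above a per-plate cutoff, the mean activation of sample wells on that plate plus 3 SD, cut at about 8% in these data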
sPLA2-III inh: Blocks human group III sPLA2 activity. Q9NZ20. QFRET BODIPY PC-A2 liposome hydrolysis, fluorescence. inhibition, % at 12.2 µM. hit rate 0.56% among 370,000;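 active = inhibition above mean plus 3 SD of compounds lying within the high and low control bounds, cut at about 19% in these data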
Target sequence (Q9NZ20 whole entry, looked up): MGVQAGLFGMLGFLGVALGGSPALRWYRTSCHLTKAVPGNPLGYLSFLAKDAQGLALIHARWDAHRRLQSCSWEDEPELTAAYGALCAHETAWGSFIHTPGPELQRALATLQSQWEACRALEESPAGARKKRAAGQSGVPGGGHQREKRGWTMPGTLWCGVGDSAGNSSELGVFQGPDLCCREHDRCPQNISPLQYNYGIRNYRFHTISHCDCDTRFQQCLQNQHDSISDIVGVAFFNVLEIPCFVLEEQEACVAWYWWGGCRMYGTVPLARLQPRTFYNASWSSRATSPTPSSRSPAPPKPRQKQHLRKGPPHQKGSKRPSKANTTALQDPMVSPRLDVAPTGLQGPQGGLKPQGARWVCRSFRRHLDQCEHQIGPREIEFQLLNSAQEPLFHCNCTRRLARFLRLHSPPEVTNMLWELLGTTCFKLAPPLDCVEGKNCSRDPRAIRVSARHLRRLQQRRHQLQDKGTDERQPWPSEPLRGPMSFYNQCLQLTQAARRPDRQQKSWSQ
NTR1 agonist: agonists of human neurotensin receptor NTR1; P30989; NTR1-U2OS beta-arrestin-GFP spot imaging, agonist mode; AID 493036; hit rate 0.17% among 330,000; activation, % at 20 µM;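 active = activation at or above 40% of the spot to cytoplasm intensity ratio, with at least 20 cells analyzed; inconclusive = wells under 20 cells, flagged as cytotoxic or low count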
sPLA2 confirm: human GIII-sPLA2 inhibition, confirmation. shares compounds with sPLA2-III inh. recombinant hGIII-sPLA2, BODIPY PC-A2 QFRET fluorescence. inhibition, % at 12.2 µM. hit rate 34% among 2,000. AID 743280;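 active = mean inhibition across triplicates above the hit cutoff set in the earlier primary screen, cut at about 19% in these data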
BODIPY interf: 535nm fluorescence interference, HGIII-sPLA2 counter-screen; shares compounds with sPLA2-III inh; BODIPY FL product fluorescence interference, QFRET; inhibition, % at 12.2 µM; hit rate 8.5% among 2,000;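 active = average inhibition above the solvent-only control mean plus 3 SD, cut at about 6% in these data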
BODIPY interf DR: 535nm optical interference dose response, HGIII-sPLA2 counter-screen; shares compounds with sPLA2-III inh; BODIPY FL product fluorescence interference, cell-free; IC50, µM; 240 tested, under 10 active;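 active = IC50 at or below 10 µM; inactive = IC50 above 10 µM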
Hits are given with their value; . = inactive; ? = inconclusive; / = no result given.

SMILES	Exocytosis inh	Bfl-1 A1 inh	MC4R antagonist	MC4R barr agon	sPLA2-III inh	NTR1 agonist	sPLA2 confirm	BODIPY interf	others
COC(=O)c1ccc(NC(=S)NC(=O)c2cccnc2)cc1	.	.	.	.	21	.	.	.
CCOC(=O)c1ccc(-c2ccc(N3C(c4cccc(OC)c4)=Cc4ccc(F)cc4C3CC(C)=O)cc2)cc1F (stereo unspecified)	.	/	/	/	.	/	/	/
COc1cc(C(=O)NNc2nc3cc4c(cc3s2)OCO4)cc(OC)c1OC	.	/	.	.	19	.	.	.
O=C(NCc1ccccc1)[C@@H]1CCCN1C(=O)[C@H]1CCCN1C(=O)c1ccc(Cl)cc1	/	/	/	/	21.2	/	.	.
Fc1ccc(F)c(Cn2ccc3ccc(-c4ccc5ccn(Cc6cc(F)ccc6F)c5c4)cc32)c1	/	/	/	/	.	/	/	/
Cc1cc(N(C)C)ccc1N=Nc1ccc(N)cc1	.	.	.	.	26	.	38	18
O=C(NCc1ccccc1)[C@@H]1CCCN1C(=O)[C@H]1CCCN1C(=O)c1ccc(F)cc1	/	/	/	/	.	/	/	/
COc1ccc(C(=O)NNC(=S)NC(=O)c2ccco2)cc1	.	.	.	.	20.0	.	24.2	.
COCC1CN(CCc2ccc(F)cc2)S(=O)(=O)c2c(F)cccc2O1 (stereo unspecified)	/	/	/	/	.	/	/	/
C/C(=N/NC(=O)c1ccncc1)c1ccc(NC(=O)c2ccc(Cl)cc2Cl)cc1	.	.	.	.	.	.	/	/
C=CCN(C(=O)[C@@H](C)[C@@H](O)c1ccc(C(C)=O)cc1)c1ccccc1	/	/	/	/	.	/	/	/
COc1cc(C)c2sc3ccccc3c(=O)c2c1NCCN(C)C	.	/	.	.	20	/	.	.
CC(C)Cn1c(-c2csc3ccccc23)n[nH]c1=S	.	.	.	.	.	.	/	/
CCc1ccc(N2C(=O)Nc3ccc(Br)cc3C2(O)C(=O)NCCN(C)C)cc1 (stereo unspecified)	?	.	.	.	19.8	.	.	.
O=[N+]([O-])c1ccc(C2=NN(CCO)C(=Nc3ccc(OC(F)(F)F)cc3)SC2)cc1	.	.	.	.	19.6	.	.	.
O=C1C(=O)N(Cc2ccc(-c3ccc(Cl)nc3)cc2)c2ccc(OC(F)(F)F)cc21	/	/	/	/	25	/	32	.	BODIPY interf DR=.
Cc1c(Cl)ccc2sc(NC(=O)CN3C(=O)c4ccccc4C3=O)nc12	.	/	.	.	20	.	.	.
O=C(NNC(=S)Nc1ccc(Br)cc1)c1ccc(N2CCOCC2)c([N+](=O)[O-])c1	.	.	.	.	25	.	30	11
COc1ccc2c(c1)OC[C@H]1[C@H]2N2C(=O)c3cc(F)ccc3NC(=O)[C@@]2(C)[C@H]1c1ccccc1	.	.	.	.	34.6	.	.	.
C/C(=N/OC(=O)C1CC1c1ccccc1)c1ccccc1 (stereo unspecified)	.	.	.	.	.	.	/	/
COC(=O)C[C@@H]1CC[C@H]2[C@@H](COc3ccc(NC(=O)c4cc(C)on4)cc3C(=O)N2C)O1	/	/	/	/	.	/	/	/
O=C(NC(=S)NC1CCCc2ccccc21)c1ccco1 (stereo unspecified)	.	.	.	.	.	.	/	/
CC1CC(C)(C)NC(=S)N1CCCC(=O)Nc1ccc(F)cc1 (stereo unspecified)	.	.	.	.	.	.	/	/
N=C1/C(=C/c2cccn2-c2ccc([N+](=O)[O-])cc2)C(=O)N=C2SC=CN12	.	.	.	.	.	.	/	/
O=C(Nc1ccncc1)c1cc(-c2ccccn2)nc2ccccc12	.	.	.	.	.	.	/	/
SMILES	Exocytosis inh	Bfl-1 A1 inh	MC4R antagonist	MC4R barr agon	sPLA2-III inh	NTR1 agonist	sPLA2 confirm	BODIPY interf	others
Cc1cccc(OCC(=O)Nc2sc3c(c2C#N)CCC3)c1	.	.	.	.	23	.	.	.
OC(COCc1ccc(Cl)cc1)CN1CCN(CC(O)COCc2ccc(Cl)cc2)CC1 (stereo unspecified)	.	.	.	.	.	.	/	/
CCC(C)NC(=S)N(Cc1cc2cc(C)ccc2n2nnnc12)CC(C)(C)NC(C)C (stereo unspecified)	.	.	.	.	21	.	.	.
CCOc1ccc(OCC)c(NC(=O)CCCN2C(=S)NC(C)(C)CC2C)c1 (stereo unspecified)	.	.	.	.	25	.	24	.
Cc1c(Cl)c(C(=O)NNC(=S)NCc2ccco2)nn1C	.	.	.	.	35	.	41	.	BODIPY interf DR=.
COc1ccccc1C(=O)OCn1nnc2ccccc2c1=O	.	.	.	.	.	.	/	/
CC(C)CCn1c(=O)c2sccc2n2c(CCCC(=O)N3CCC(N4CCCCC4)CC3)nnc12	.	.	.	.	.	.	/	/
CCCCC(=O)Nc1ccc(C(=O)NCCc2ccc(S(N)(=O)=O)cc2)cc1	.	.	.	.	.	.	/	/
Cc1ccsc1C(=O)N1CCCC(CCC(=O)NCc2ccc(F)c(F)c2)C1 (stereo unspecified)	.	.	.	.	.	.	/	/
Cc1cc(Nc2ccc(Cl)cc2)nc(-c2ccccc2O)n1	.	.	.	.	.	.	/	/
Nc1ccc(C(=O)Oc2ccc([N+](=O)[O-])cc2)cc1	.	.	.	.	23	.	.	.
COc1ccc(Cn2ccc3ccc(-c4ccc5ccn(Cc6ccccc6F)c5c4)cc32)cc1	/	/	/	/	20	/	.	.
COC(=O)C(C(=O)OC)[C@H]1C=C[C@@H](C(=O)NS(=O)(=O)c2ccc(C)cc2)N(C(C)=O)C1	/	/	/	/	.	/	/	/
OCCNCC(O)Cn1c2ccccc2c2ccccc21 (stereo unspecified)	.	.	.	.	.	.	/	/
Cc1ncc(CO)c(/C=N/NC(=S)Nc2ccc(F)cc2)c1O	.	.	.	.	20	.	20	.
O=C(O)/C=C/C(=O)Nc1ccc(Oc2ccccc2)cc1	.	.	.	.	.	.	/	/
COc1ccccc1NC(=O)/C=C/c1cc([N+](=O)[O-])ccc1OC(F)F	.	.	.	.	.	.	/	/
CCOc1ccccc1NC(=O)CCCN1C(=S)NC(C)(C)CC1C (stereo unspecified)	.	.	.	.	22	.	20	.
Cc1ccc(NC(=S)NNC(=O)c2ccc(N3CCOCC3)c([N+](=O)[O-])c2)cc1Cl	.	.	.	.	.	.	/	/
O=Cc1nc(Nc2cc(F)cc(F)c2)nc(NC2CCCC2)n1	/	/	/	/	28	/	23	.
Cc1cccc(NC(=O)Nc2nc3ncccn3c2-c2ccccc2)c1	/	/	/	/	.	/	/	/
CC(C)[C@@H](CO)N(Cc1cn(Cc2ccccc2)nn1)S(=O)(=O)c1ccccc1Br	/	/	/	/	.	/	/	/
CN1CCc2ccccc2CC1=O	.	.	.	.	20	.	.	.
Cc1ccc(C(=O)NCC(=O)OC2CCCCC2=O)cc1C (stereo unspecified)	.	.	.	.	.	.	/	/

Screens: PubChem, several laboratories
